Assay results: the RNAGym collection of RNA variant scans (doi:10.1126/science.aae0568)
This sample holds only a part of the variants without activity.

B1: tRNA (parent)
chain: GUUCCGUUGGCGUAAUGGUAACGCGUCUCCCUCCUAAGGAGAAGACUGCGGGUUCGAGUCCCGUACGGAACG

Variants of: B1
Assay: yeast fitness relative to wild type (ratio to wild type); higher = fitter; tRNA-Arg(CCU), competitive growth, 37 C, YPD
Procedure, shortened: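 A pool of Saccharomyces cerevisiae strains, each with a tRNA-Arg(CCU) gene variant at the native genomic locus, was competed in YPD at 37°C for 24 hours across six parallel replicates. The variants had been chemically synthesised at a 3% per-site mutation rate over 69 sites, and gene amplicons before and after competition were read by 100-nucleotide paired-end sequencing. Darwinian fitness relative to wild type rested on changes in genotype frequencies. Genotypes required ≥ 100 starting reads, and estimates < 0.5 were set to 0.5.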

Variant	yeast fitness
GUUACGUUGGCGUAAUGGUAAUGCGUCUCCCUCCUAAGGAGAAGACUCCGGGUUCGAGUCCCGUACGGAACG [C4A C22U G48C]	≤ 0.5
GUUCCGUUGGCGUAACGGUAACGCGUCUCCCUCCUAAGGAGAAAACUGCGGGUCCCAGUCCCGUACGGAACG [U16C G44A U54C G56C]	0.558
GUUCCGUUGGCGUAAUGGAAACGCGUCUCCCUCCUUAGGAGAAGUCUGUGGGUUCGAGUCCCGAACGGAUCG [U19A A36U A45U C49U U64A A70U]	0.788
GUUCCGUUGGCGUAAUGGUAACGCGUCUCCCACCUAAGGACAAGACUGGGGGUUUGAGUCCCGUACGGAACG [U32A G41C C49G C55U]	≤ 0.5
GUUCCGUUGGCGUACUGGUAACGCGUGUCUCUCCUAAGGAGAAGAAUGCGGGUUCGAGUCCCGUACGGAACG [A15C C27G C30U C46A]	0.542
GUUCCGUUGGCGUAAUGGUAACGCGACUCCCCCCUAAGGAGAAGACUGCGGGUUCGAGUCCCGUACGGAACG [U26A U32C]	0.936
GUUCCGUUACUGUAAGGGUAACGCGUCUCCCUCCUAAGGAAAAGACUGCGGGUUCGAGUCCCGUACGGAACG [G9A G10C C11U U16G G41A]	0.597
GUUCCGUCGGCGUAAAGGAAAUGCGUCUCCCUCCUAAGGAGAAGACUGCGGGUUCGAGUCCCGUACGGAACG [U8C U16A U19A C22U]	0.536
GUUCCGUUGGUGUAAUGGUAAAGGGUCUCCCUCCUGAGCAGAAGACUGCGGGUUUGAGUCCCGUAUGGAACG [C11U C22A C24G A36G G39C C55U C66U]	≤ 0.5
GUUCCGUUGGCGUAAUGGUAACGCGUUUCUCUCCUAAGGAGAAGACUGCGGGAUCGAGUCCCGUACGGCACG [C27U C30U U53A A69C]	0.507
GUUCCGUGUGCGUAAUGGUAACGCGUCUCACUCCUAAGGAGAAGACUGCGGGUUUGAGUCCCGUACGGAACG [U8G G9U C30A C55U]	≤ 0.5
GUUCCGUUGGCGUAAUGGUAACGGGUCUCCCUCCUUAGGAGAAGACUGCGGGUACGAGUCCCGUACGGAACG [C24G A36U U54A]	≤ 0.5
GUUCCGUUGGCGUAAUGGUAACGCGUCUGCCUCAUAAGCAGAAGACUGCGGGUUCGAGUCCCGUACGGAACG [C29G C34A G39C]	≤ 0.5
GUUACGUUGGCGUAAUGGUAACGCGUCUCCCUCCUAAGGAGAAGACUGCGGGUCCGAGACCCGUACGGAACG [C4A U54C U59A]	0.542
GUUCCGUUGGCCUAAUGGUAACGCGUCUCCCUCCUAAGGAGAAGACUGCGGGUUCGAGUUCCGUACGGAACG [G12C C60U]	0.726
GUCCCGUUGGCGUAAUGGUAACGCGUCUCCUUCCUAAGGAGAAGACUGUGGGUUCGAGUCCCGUACGGAACG [U3C C31U C49U]	0.919
GUUCCGUUGGCGUAAUGGUAACGCGUCUCCCUCCUAAGGAGAAGAAUGCGGGUUCGUGUCCCGUACGGAACG [C46A A57U]	0.792
GUUCCGUUGGCGUAAUGGUUACGCGUCUCGCUUCUAAGGAGAAGACUGCGGGUUCGACUCCCGUACGGAACG [A20U C30G C33U G58C]	≤ 0.5
GUUCCGUUGGCGUAAUGGUAACCCGUCUCCCUCCUAAGGAGAAGACUGCGGGAUUGAGUCCCGUACGGAACG [G23C U53A C55U]	0.563

Variant	yeast fitness
GUUCCGUUGGCGUAAUGGUAUCGCGUCUCCCUCCUAGGGAGAAGACUGCGGGUUCGAGUCCCGUACGGAACG [A21U A37G]	0.664
GGUCCAUUGGCGUAAUGGUAACGCGUUUCCCUCCUUAGGAGAAGACUGCGGGUUCGAGUCUGGUACGGAACG [U2G G6A C27U A36U C61U C62G]	≤ 0.5
GUUCCGUUGGCGUAAUGGUAACGCGUCUCCCUGCUAAGGAGGAGACUGUGGGUUCGAGUCCCGUACAGAACG [C33G A42G C49U G67A]	≤ 0.5
GUUCCGUUGGCGUAAUGGUCACGCGUCUCCCUCCUAAGGAGAAGACUGCGGGUUCAAGUCUCGUACGGAACG [A20C G56A C61U]	0.571
GUUCCGUUGGCGUAACGGUAUCGCGUCUCCCUCCUAAGGAGAAGACUGCGGGUUCGAGUCCUGUACGGAACG [U16C A21U C62U]	≤ 0.5
GUUCCGUUGGCGUAAUGGUUACGCGUGUCCCUCUCCAGGAGAAGACUGCGGGUUCGAGUCCCGUACGGAACG [A20U C27G C34U U35C A36C]	0.921
GUUCCGUUGGCGUAAUGGUAUCGCGUCUCCCUCCUAAGGAGAAGACUGCGGGUUCGAGUCCCGUACGGAGCG [A21U A70G]	0.786
GUUCUGUUGGCGUAAUGGUAGCGAGUCUCCCUCCUAAGGAGCAGACUGCGGGUUCGAGUCCCAUACGGAACG [C5U A21G C24A A42C G63A]	≤ 0.5
GUUCCGUAGGAGUAAUGGUAACGCGUCUCCCUCCUAAGGAGAAGACUGCGGGUUCGAGUCCCGUACGGAACG [U8A C11A]	0.674
GUUCCGUUGGGGUAAUGGUAACGCGUCUCCCUCCUAAGGAGAAGACUGCGGGUUCGAGUCCCGCACGGAACG [C11G U64C]	0.567
GUUCCGUUGACGUAAUGGUAACGCGUCUCCCUCCGAUGGAGAAGACCGCGGGUUCGAGUCCCGUACGGAGCG [G10A U35G A37U U47C A70G]	≤ 0.5
GUUCUGUUGGCGUAAUGGUAACGCGUCUCCCUCCUAAGGAGAAGAUUGCGGGUUCGAGUCCCGUACGGAACG [C5U C46U]	1.07
GUUCCGUUGGCGUAAUGGUAACGCGUCUCCCUCCUAAGGAGAAGCCUGCGGGUUCGAGCCCCGUACGGAACG [A45C U59C]	0.874
GCCCCGUUGGCGUAAUGGAAACGCGUCUCCCUCCUAAGGAGAAGACUGCGGGUUCGAGUCACGUACGGAACG [U2C U3C U19A C61A]	≤ 0.5
GUGCCGUUGGCGUAAUGGUAAAGCCUCUCCCUUCUAAGGAGAAGACUGCGGGUUCGAGUCCCGUACGGCACG [U3G C22A G25C C33U A69C]	0.507
GUUCCGUUGACGUAAUGGUAACGCGUCUCCCUCCUAAGGAGAAGACAGCGGGUUCGAGUCCCGUCCGGAACG [G10A U47A A65C]	≤ 0.5
GUUCCGUUGGGGUAAUGGUAACGCGUCUCCCUCCUAAGGAGAAGACUGCGGGUUCGAGUCCCCUACGGAACG [C11G G63C]	0.543
GUUCCGUUGGCGUAAUGGUAACGCGUCUCGCUCCUAAGGAAAAGACUGCGGGUUCGAGUCCCGUACGGAACG [C30G G41A]	0.568
GUUCCGUUCGCGUAAUGGUAACGCGUCUCCCUCCUAAGGAGUAGACUGCGGGUUCGAGUCUCGAACGGGACG [G9C A42U C61U U64A A69G]	≤ 0.5
